Reference: ChEMBL document CHEMBL4339192, “De Novo Designed Amphipathic α-Helical Antimicrobial Peptides Incorporating Dab and Dap Residues on the Polar Face To Treat the Gram-Negative Pathogen, Acinetobacter baumannii” (J Med Chem, 2019)
In brackets after ≈: the same amount, converted by molar mass. Where a SMILES comes first, the peptide text is derived from it. [ ]: non-standard residue; d: D form. Dab = NCC[C@H](N)C(=O)O

Experiments:
Acinetobacter baumannii [1] = assay: Antibacterial activity against Acinetobacter baumannii isolate 1007660 measured after 24 hrs by microtiter dilution method; type: functional; settings: isolate 1007660, 24 h
In short: (§1)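 Broth microdilution in Mueller-Hinton (MH) medium. […] Plates were incubated 24 h at 37 °C. MIC was the lowest peptide concentration that inhibited growth, based on three sets of replicates.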

[2] = Therapeutic index, ratio of HC50 for human RBC to MIC for polymyxin B/colistin-resistant Acinetobacter baumannii M89941; type: toxicity; settings: human red blood cells, read-out: TI
In short: (§2)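 T.I. = HC50/MIC. For HC50, peptide (quantified by amino acid analysis) was two-fold serially diluted over 12 concentrations up to 1000 μg/mL. It was incubated with 1% fresh human erythrocytes in PBS, pH 7.4, for 18 h at 37 °C. After 800g centrifugation, hemoglobin was read at 570 nm against water (100%) and no-peptide (0%) controls. HC50 came from a lysis-versus-concentration plot, average of 3 replicates.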

Acinetobacter baumannii [3] = assay: Antibacterial activity against Acinetobacter baumannii isolate 9383370 measured after 24 hrs by microtiter dilution method; type: functional; settings: isolate 9383370, 24 h; in short: as §1
Acinetobacter baumannii [4] = assay: Antibacterial activity against polymyxin B/colistin-resistant Acinetobacter baumannii M89963 measured after 24 hrs by microtiter dilution method; type: functional; settings: M89963, 24 h; in short: as §1
Acinetobacter baumannii [5] = assay: Antibacterial activity against Acinetobacter baumannii isolate 1018887 measured after 24 hrs by microtiter dilution method; type: functional; settings: isolate 1018887, 24 h; in short: as §1
Acinetobacter baumannii [6] = assay: Antibacterial activity against Acinetobacter baumannii isolate 964304 measured after 24 hrs by microtiter dilution method; type: functional; settings: isolate 964304, 24 h; in short: as §1
Acinetobacter baumannii [7] = assay: Antibacterial activity against Acinetobacter baumannii 649 measured after 24 hrs in presence of 25% human serum by microtiter dilution method; type: functional; settings: Acinetobacter baumannii, 649, 24 h
In short: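 Blood strain 649 was tested by MH broth microdilution with and without 25% (v/v) human serum added to the medium. The test used a final inoculum of 5 × 10^5 cfu/mL and incubation at 37 °C. The ratio is the MIC in serum over the MIC in MH alone.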

Acinetobacter baumannii [8] = assay: Antibacterial activity against Acinetobacter baumannii isolate 1021371 measured after 24 hrs by microtiter dilution method; type: functional; settings: isolate 1021371, 24 h; in short: as §1
[9] = Therapeutic index, ratio of HC50 for human RBC to MIC for polymyxin B/colistin-resistant Acinetobacter baumannii M89952; type: toxicity; settings: human red blood cells, read-out: TI; in short: as §2
Acinetobacter baumannii [10] = assay: Antibacterial activity against Acinetobacter baumannii isolate 1010282 measured after 24 hrs by microtiter dilution method; type: functional; settings: isolate 1010282, 24 h; in short: as §1
Acinetobacter baumannii [11] = assay: Antibacterial activity against Acinetobacter baumannii isolate 1035794 measured after 24 hrs by microtiter dilution method; type: functional; settings: isolate 1035794, 24 h; in short: as §1
Acinetobacter baumannii [12] = assay: Antibacterial activity against polymyxin B/colistin-resistant Acinetobacter baumannii M89941 measured after 24 hrs by microtiter dilution method; type: functional; settings: M89941, 24 h; in short: as §1
Acinetobacter baumannii [13] = assay: Antibacterial activity against polymyxin B/colistin-resistant Acinetobacter baumannii M89949 measured after 24 hrs by microtiter dilution method; type: functional; settings: M89949, 24 h; in short: as §1
Acinetobacter baumannii [14] = assay: Antibacterial activity against Acinetobacter baumannii isolate 1002956 measured after 24 hrs by microtiter dilution method; type: functional; settings: isolate 1002956, 24 h; in short: as §1
Acinetobacter baumannii [15] = assay: Antibacterial activity against Acinetobacter baumannii isolate 1035166 measured after 24 hrs by microtiter dilution method; type: functional; settings: isolate 1035166, 24 h; in short: as §1
[16] = Therapeutic index, ratio of HC50 for human RBC to MIC for polymyxin B/colistin-resistant Acinetobacter baumannii M89953; type: toxicity; settings: human red blood cells, read-out: TI; in short: as §2
Acinetobacter baumannii [17] = assay: Antibacterial activity against Acinetobacter baumannii isolate 952654 measured after 24 hrs by microtiter dilution method; type: functional; settings: isolate 952654, 24 h; in short: as §1
Acinetobacter baumannii [18] = assay: Antibacterial activity against Acinetobacter baumannii isolate 1001611 measured after 24 hrs by microtiter dilution method; type: functional; settings: isolate 1001611, 24 h; in short: as §1
[19] = Hemolytic activity against human RBC measured after 18 hrs by spectrophotometric method; type: ADME, cell-based, Erythrocyte; settings: human red blood cells (erythrocytes)
In short: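 Peptide (amount by amino acid analysis), two-fold serial dilutions at 12 concentrations up to 1000 μg/mL, with 1% human erythrocytes in PBS pH 7.4, 37 °C, 18 h. Unlysed cells removed by centrifugation (800g); hemoglobin read at 570 nm. Water-lysed cells = 100%, no-peptide cells = 0%. HC50 from plot of % lysis vs concentration (μM), average of 3 replicates.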

Acinetobacter baumannii [20] = assay: Antibacterial activity against Acinetobacter baumannii isolate 981650 measured after 24 hrs by microtiter dilution method; type: functional; settings: isolate 981650, 24 h; in short: as §1
Acinetobacter baumannii [21] = assay: Antibacterial activity against Acinetobacter baumannii isolate 963659 measured after 24 hrs by microtiter dilution method; type: functional; settings: isolate 963659, 24 h; in short: as §1
Acinetobacter baumannii [22] = assay: Antibacterial activity against polymyxin B/colistin-resistant Acinetobacter baumannii M89955 measured after 24 hrs by microtiter dilution method; type: functional; settings: M89955, 24 h; in short: as §1
Acinetobacter baumannii [23] = assay: Antibacterial activity against Acinetobacter baumannii isolate 963618 measured after 24 hrs by microtiter dilution method; type: functional; settings: isolate 963618, 24 h; in short: as §1
[24] = Therapeutic index, ratio of HC50 for human RBC to MIC for polymyxin B/colistin-resistant Acinetobacter baumannii M89951; type: toxicity; settings: human red blood cells, read-out: TI; in short: as §2
[25] = Therapeutic index, ratio of HC50 for human RBC to MIC for polymyxin B/colistin-resistant Acinetobacter baumannii M89963; type: toxicity; settings: human red blood cells, read-out: TI; in short: as §2
Acinetobacter baumannii [26] = assay: Antibacterial activity against polymyxin B/colistin-resistant Acinetobacter baumannii M89951 measured after 24 hrs by microtiter dilution method; type: functional; settings: M89951, 24 h; in short: as §1
Acinetobacter baumannii [27] = assay: Antibacterial activity against Acinetobacter baumannii isolate 961997 measured after 24 hrs by microtiter dilution method; type: functional; settings: isolate 961997, 24 h; in short: as §1
Acinetobacter baumannii [28] = assay: Antibacterial activity against polymyxin B/colistin-resistant Acinetobacter baumannii M89952 measured after 24 hrs by microtiter dilution method; type: functional; settings: M89952, 24 h; in short: as §1
Acinetobacter baumannii [29] = assay: Antibacterial activity against Acinetobacter baumannii isolate 965463 measured after 24 hrs by microtiter dilution method; type: functional; settings: isolate 965463, 24 h; in short: as §1
Acinetobacter baumannii [30] = assay: Antibacterial activity against Acinetobacter baumannii isolate 1010245 measured after 24 hrs by microtiter dilution method; type: functional; settings: isolate 1010245, 24 h; in short: as §1
Acinetobacter baumannii [31] = assay: Antibacterial activity against Acinetobacter baumannii isolate 968886 measured after 24 hrs by microtiter dilution method; type: functional; settings: isolate 968886, 24 h; in short: as §1
[32] = Therapeutic index, ratio of HC50 for human RBC to MIC for polymyxin B/colistin-resistant Acinetobacter baumannii M89955; type: toxicity; settings: human red blood cells, read-out: TI; in short: as §2
Acinetobacter baumannii [33] = assay: Antibacterial activity against Acinetobacter baumannii 649 measured after 24 hrs by microtiter dilution method; type: functional; settings: Acinetobacter baumannii, 649, 24 h; in short: as §1
Acinetobacter baumannii [34] = assay: Antibacterial activity against polymyxin B/colistin-resistant Acinetobacter baumannii M89953 measured after 24 hrs by microtiter dilution method; type: functional; settings: M89953, 24 h; in short: as §1
[35] = Therapeutic index, ratio of HC50 for human RBC to MIC for polymyxin B/colistin-resistant Acinetobacter baumannii M89949; type: toxicity; settings: human red blood cells, read-out: TI; in short: as §2
Acinetobacter baumannii [36] = assay: Antibacterial activity against Acinetobacter baumannii isolate 977751 measured after 24 hrs by microtiter dilution method; type: functional; settings: isolate 977751, 24 h; in short: as §1
Acinetobacter baumannii [37] = assay: Antibacterial activity against Acinetobacter baumannii isolate 1017395 measured after 24 hrs by microtiter dilution method; type: functional; settings: isolate 1017395, 24 h; in short: as §1

## CC(=O)N[C@H](CCCCN)C(=O)N[C@H](CC(C)C)C(=O)N[C@@H](CCN)C(=O)N[C@H](CO)C(=O)N[C@H](CC(C)C)C(=O)N[C@H](CC(C)C)C(=O)N[C@@H](CCN)C(=O)N[C@@H](C(=O)N[C@H](CC(C)C)C(=O)N[C@H](CO)C(=O)N[C@@H](CCN)C(=O)N[C@H](C)C(=O)N[C@H](CCCCN)C(=O)N[C@H](C)C(=O)N[C@H](C)C(=O)N[C@H](CCCCN)C(=O)N[C@H](CC(C)C)C(=O)N[C@@H](CCN)C(=O)N[C@@H](C(=O)N[C@H](CC(C)C)C(=O)N[C@H](CC(C)C)C(=O)N[C@@H](CCN)C(=O)N[C@H](C)C(=O)N[C@H](CC(C)C)C(=O)N[C@H](CO)C(=O)N[C@@H](CCN)C(N)=O)[C@H](C)O)[C@H](C)O (Ac-[dK][dL][Dab][dS][dL][dL][Dab][dT][dL][dS][Dab][dA][dK][dA][dA][dK][dL][Dab][dT][dL][dL][Dab][dA][dL][dS][Dab]-NH2)
Acinetobacter baumannii [1]
  MIC: 0.7 µM (≈ 1.89 µg/mL)
[2]
  selectivity ratio: > 742
Acinetobacter baumannii [3]
  MIC: 0.7 µM (≈ 1.89 µg/mL)
Acinetobacter baumannii [4]
  MIC: 1.4 µM (≈ 3.78 µg/mL)
Acinetobacter baumannii [5]
  MIC: 0.7 µM (≈ 1.89 µg/mL)
Acinetobacter baumannii [6]
  MIC: 1.5 µM (≈ 4.05 µg/mL)
Acinetobacter baumannii [7]
  MIC: 0.2 µM
Acinetobacter baumannii [8]
  MIC: 1.5 µM (≈ 4.05 µg/mL)
[9]
  selectivity ratio: > 742
Acinetobacter baumannii [10]
  MIC: 0.7 µM (≈ 1.89 µg/mL)
Acinetobacter baumannii [11]
  MIC: 1.5 µM (≈ 4.05 µg/mL)
Acinetobacter baumannii [12]
  MIC: 0.7 µM (≈ 1.89 µg/mL)
Acinetobacter baumannii [13]
  MIC: 0.7 µM (≈ 1.89 µg/mL)
Acinetobacter baumannii [14]
  MIC: 0.7 µM (≈ 1.89 µg/mL)
Acinetobacter baumannii [15]
  MIC: 0.7 µM (≈ 1.89 µg/mL)
[16]
  selectivity ratio: > 742
Acinetobacter baumannii [17]
  MIC: 1.5 µM (≈ 4.05 µg/mL)
Acinetobacter baumannii [18]
  MIC: 0.7 µM (≈ 1.89 µg/mL)
[19]
  HC50 at 18 h: > 742 µM
Acinetobacter baumannii [20]
  MIC: 0.7 µM (≈ 1.89 µg/mL)
Acinetobacter baumannii [21]
  MIC: 0.7 µM (≈ 1.89 µg/mL)
Acinetobacter baumannii [22]
  MIC: 0.7 µM (≈ 1.89 µg/mL)
Acinetobacter baumannii [23]
  MIC: 0.7 µM (≈ 1.89 µg/mL)
[24]
  selectivity ratio: > 742
[25]
  selectivity ratio: > 742
Acinetobacter baumannii [26]
  MIC: 1.4 µM (≈ 3.78 µg/mL)
Acinetobacter baumannii [27]
  MIC: 0.7 µM (≈ 1.89 µg/mL)
Acinetobacter baumannii [28]
  MIC: 0.7 µM (≈ 1.89 µg/mL)
Acinetobacter baumannii [29]
  MIC: 3 µM (≈ 8.09 µg/mL)
Acinetobacter baumannii [30]
  MIC: 0.7 µM (≈ 1.89 µg/mL)
Acinetobacter baumannii [31]
  MIC: 1.5 µM (≈ 4.05 µg/mL)
[32]
  selectivity ratio: > 742
Acinetobacter baumannii [33]
  MIC: 0.7 µM (≈ 1.89 µg/mL)
Acinetobacter baumannii [34]
  MIC: 1.4 µM (≈ 3.78 µg/mL)
[35]
  selectivity ratio: > 742
Acinetobacter baumannii [36]
  MIC: 0.7 µM (≈ 1.89 µg/mL)
Acinetobacter baumannii [37]
  MIC: 3 µM (≈ 8.09 µg/mL)
